Assay results: article PMC11256359 (Biochemistry, 2024)
Where a chain is given by its changes, count along the chain named.

Legend:
Type in all cases: binding
[1] = biological target: T1, hOTC (human ornithine transcarbamylase) (Homo sapiens, UniProt P00480, D263A); assay: microscale thermophoresis, label-free
T1 sequence (P00480 33-354 D263A): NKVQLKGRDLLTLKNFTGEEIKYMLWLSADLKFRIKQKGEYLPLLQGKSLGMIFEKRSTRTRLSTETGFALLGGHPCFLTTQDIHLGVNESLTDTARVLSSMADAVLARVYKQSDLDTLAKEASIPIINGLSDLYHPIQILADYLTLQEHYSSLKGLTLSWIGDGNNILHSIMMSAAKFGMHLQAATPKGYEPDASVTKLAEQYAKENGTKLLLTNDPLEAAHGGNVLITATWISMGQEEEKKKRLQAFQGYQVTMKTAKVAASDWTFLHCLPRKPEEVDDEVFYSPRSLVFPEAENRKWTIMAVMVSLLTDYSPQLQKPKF
Method in brief: (§1)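 His-tagged human OTC (WT or variants) expressed in BL21(DE3) Tuner cells with pGro7 chaperones and purified by one-step nickel chromatography. Ligand: substrate CP, serially diluted. Protein was diluted to 500 nM in 50 mM HEPES, 150 mM NaCl, 0.05% Tween, 2 mM EDTA, then mixed with CP to 250 nM final. Incubated ≥5 min at room temperature. Kd was measured by label-free MST on intrinsic tryptophan fluorescence.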

[2] = biological target: T2, hOTC (human ornithine transcarbamylase) (Homo sapiens, UniProt P00480, C303A); assay: microscale thermophoresis, label-free
T2 sequence (P00480 33-354 C303A): T1 sequence (P00480 33-354 D263A) with A231D, C271A
Method in brief: as §1

[3] = biological target: T3, hOTC (human ornithine transcarbamylase) (Homo sapiens, UniProt P00480, H302L); assay: microscale thermophoresis, label-free
T3 sequence (P00480 33-354 H302L): T1 sequence (P00480 33-354 D263A) with A231D, H270L
Method in brief: as §1

[4] = biological target: T4, hOTC (human ornithine transcarbamylase) (Homo sapiens, UniProt P00480, H107N); assay: microscale thermophoresis, label-free
T4 sequence (P00480 33-354 H107N): T1 sequence (P00480 33-354 D263A) with H75N, A231D
Method in brief: as §1

[5] = biological target: T5, hOTC (human ornithine transcarbamylase) (Homo sapiens, UniProt P00480, D263N); assay: microscale thermophoresis, label-free
T5 sequence (P00480 33-354 D263N): T1 sequence (P00480 33-354 D263A) with A231N
Method in brief: as §1

[6] = biological target: T6, hOTC (human ornithine transcarbamylase) (Homo sapiens, UniProt P00480); assay: microscale thermophoresis, label-free
T6 sequence (P00480 33-354): T1 sequence (P00480 33-354 D263A) with A231D

[7] = biological target: T6, hOTC (human ornithine transcarbamylase); assay: thermal shift assay; conditions: 10 mM L-norvaline with carbamoyl phosphate present; 4 µM enzyme; storage buffer

| Kd [1] | Kd [2] | Kd [3] | Kd [4] | Kd [5] | Kd [6] | Tm increase relative to CP alone [7] | SMILES |
| --- | --- | --- | --- | --- | --- | --- | --- |
| 430 nM | 190 nM | 110000 nM | 25000 nM | 320 nM | 230 nM |  | NC(=O)OP(=O)(O)O [CP, carbamoyl phosphate] |
|  |  |  |  |  |  | 2 °C | CCC[C@H](N)C(=O)O [NVA, L-norvaline] |
